Screens from PubChem.
SENP6 block = inhibitors of human SENP6 protease | inhibition, % at 10 µM | 330,000 tested, 1.8% active | Recombinant SENP6 catalytic domain, aminoluciferin luminescence | Q9GZR1;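 active = inhibition above about 50% at the single tested dose, limit read from the data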;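 note: plate controls were DMSO wells with enzyme for no effect and DMSO wells lacking enzyme for full effect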
Target sequence (Q9GZR1 628-1112 limits assumed): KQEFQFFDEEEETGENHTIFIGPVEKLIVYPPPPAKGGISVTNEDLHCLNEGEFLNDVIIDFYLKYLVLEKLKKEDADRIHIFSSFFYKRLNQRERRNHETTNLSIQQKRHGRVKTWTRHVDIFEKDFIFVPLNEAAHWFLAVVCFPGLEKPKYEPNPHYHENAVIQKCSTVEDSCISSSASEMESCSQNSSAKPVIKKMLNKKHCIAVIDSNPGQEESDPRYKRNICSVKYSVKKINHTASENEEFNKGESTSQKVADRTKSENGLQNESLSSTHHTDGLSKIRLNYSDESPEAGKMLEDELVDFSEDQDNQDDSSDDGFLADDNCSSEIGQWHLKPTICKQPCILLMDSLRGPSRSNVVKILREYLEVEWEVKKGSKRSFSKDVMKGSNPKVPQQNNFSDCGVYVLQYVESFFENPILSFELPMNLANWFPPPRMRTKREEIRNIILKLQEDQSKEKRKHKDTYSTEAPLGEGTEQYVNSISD
SENP8 block-1 = SENP8 (human) protease inhibition | recombinant SENP8, Nedd8 substrate fluorescence | inhibition, % at 20 µM | 360,000 tested, 0.64% active; in the data active = inhibition mostly above about 40%, no sharp cut-off; inactive = mostly below about 27%
UBC13 inh = inhibitors of human UBC13 polyubiquitin chain formation; 330,000 tested, 0.47% active; TR-FRET; inhibition, % at 20 µM; P61088; AID 485273; in the data active = inhibition above about 45%, passing the limit was not always enough
Target sequence (P61088 whole entry, looked up): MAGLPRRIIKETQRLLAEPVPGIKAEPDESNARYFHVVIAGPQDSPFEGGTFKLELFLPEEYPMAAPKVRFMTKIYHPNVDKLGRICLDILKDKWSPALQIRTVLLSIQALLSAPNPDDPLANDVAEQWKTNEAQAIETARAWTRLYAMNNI
SENP7 inh = inhibitors of human SENP7 protease; AID 434973; 330,000 tested, 1.5% active; inhibition, % at 5 µM; Q9BQF6; recombinant SENP7, Z-RLRGG-aminoluciferin luminescence, 40 min;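 active = inhibition above about 50% at the single test dose, limit read from the data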;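 note: plate controls were DMSO with enzyme for no effect and no enzyme buffer wells for full effect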
SENP8 block-2 = SENP8 protease inhibition; purified SENP8, Z-RLRGG-aminoluciferin cleavage, luminescence; inhibition, % at 10 µM; Q96LD8; AID 2540; 330,000 tested, 1.2% active; in the data active = inhibition above about 50%
Apaf-1 inh = human Apaf-1 inhibition; AID 489030; O14727; reconstituted apoptosome caspase-3 activity, DEVD-Rh110 fluorescence; 330,000 tested, 0.71% active; inhibition, % at 20 µM; active = inhibition of at least 40% at 20 µM;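 note: plate controls were DMSO wells for no effect and DEVD-CHO caspase inhibitor wells for full effect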
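Material: reconstituted apoptosome with Apaf-1, cytochrome c, caspase-9, procaspase-3, dATP / Buffer or medium: pH 7.5 Hepes buffer with CHAPS, BSA, DTT / Also added: cytochrome c with DEVD-Rh110 / Schedule: compound with Apaf-1, dATP, procaspase-3 30 min, then 50 min reaction, room temperature / Technique: rhodamine 110 fluorescence at Ex 480/Em 540 nm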
SENP8 conf = confirmation of human SENP8 protease inhibitors; shares compounds with SENP7 inh; 6,200 tested, 40% active; inhibition, % at 12.5 µM; Recombinant SENP8, Z-RLRGG-aminoluciferin luminescence, 60 min; AID 488912;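 active = mean inhibition across replicates above about 50%, limit read from the data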
SENP6 conf = confirmation of human SENP6 protease inhibitors | shares compounds with SENP7 inh | recombinant SENP6, Z-RLRGG-aminoluciferin luminescence | inhibition, % at 12.5 µM | 6,200 tested, 58% active | AID 488915
SENP7 confirm = confirmation of human SENP7 protease inhibitors; recombinant SENP7, Z-RLRGG-aminoluciferin luminescence, 40 min; inhibition, % at 12.5 µM; AID 488917; 6,200 tested, 69% active; shares compounds with SENP7 inh
Casp3 SENP sel = selectivity test for SENP inhibitors: human caspase-3 inhibition | shares compounds with SENP7 inh | inhibition, % at 12.5 µM | purified caspase-3, Z-DEVD-aminoluciferin luminescence, 60 min | 6,200 tested, 60% active | AID 488918;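 active = mean inhibition above about 50%, limit read from the data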;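 note: plate controls were enzyme with DMSO for no effect and wells without caspase-3 for full effect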
SENP luc ctr = counter-screen for SENP inhibitors: luminescence interference. shares compounds with SENP7 inh. 6,200 tested, 39% active. Pre-incubated SENP8/Z-RLRGG-aminoluciferin, luciferase luminescence interference. inhibition, % at 12.5 µM;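 active = mean inhibition above about 50% when retested at one dose, limit read from the data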;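 note: plate controls were DMSO wells with completed reaction for no effect and substrate without enzyme for full effect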
Apaf-1 inh conf = Apaf-1 inhibition, single-dose confirmed; shares compounds with Apaf-1 inh; reconstituted apoptosome, caspase-3 DEVD-Rh110 fluorescence; inhibition, % at 20 µM; 1,800 tested, 25% active;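 active = mean inhibition of at least 40% at 20 µM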;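 note: plate controls were DMSO wells for no effect and DEVD-CHO caspase inhibitor control wells for full effect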
Rh110 interf inh = Rh110 signal interference in Apaf-1 inhibitor counter-screen | shares compounds with Apaf-1 inh | Rh110 fluorescence interference, quenched caspase reaction | activation (fluorescence interference), % at 20 µM | 1,800 tested, under 10 active;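 active = signal rise of 40% or more at 20 µM, treated as a fluorescence artifact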
Fluor interf inh = Apaf-1 inhibitor counter-screen fluorescence artifact; IC50, µM; AID 588538; shares compounds with Apaf-1 inh; fluorescence interference counterscreen, Apaf-1 assay format; 460 tested, under 10 active; call rule not given here
Starred values were filed as active, the others as inactive; i = inactive; nt = no result given; ! = not active in a repeat. Most compounds without a hit are left out; they make up all but 3.1% or so of the library.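 Rule for the calls, unless noted: active = mean inhibition above about 50% in the one-dose retest (limit read from the data); inactive = the rest.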

SMILES	SENP6 block	SENP8 block-1	UBC13 inh	SENP7 inh	SENP8 block-2	Apaf-1 inh	SENP8 conf	SENP6 conf	SENP7 confirm	Casp3 SENP sel	SENP luc ctr	Apaf-1 inh conf	Rh110 interf inh	others
O=C(CNc1cccc2ccccc12)N/N=C/C(Br)=C/c1ccccc1	80*	-48	-51	39	56*	65*	10	14	12	5	5	2	7
Oc1ccc(/C=N/Nc2cc(N3CCCC3)nc(N3CCCC3)n2)cc1	49	4	-11	78*	36	97*	11	61*	79*	10	7	100*	12	Fluor interf inh=>100
COc1ccccc1CNC(=O)COc1cc(O)c2c(c1)OC(C)(C)CC2=O	nt	6	nt	nt	nt	nt	nt	nt	nt	nt	nt	nt	nt
COc1cc2c(C#N)c(N3CCCC3)nc(N)c2c(N)n1	95*	i	-27	73*!	88*	84*	44	62*	37	7	-2	49*!	11
Cc1ccc2c(c1)C1(SC(C)C(=O)N1c1ccc(Cl)cc1)C(=O)N2 (stereo not drawn)	nt	6	nt	nt	nt	nt	nt	nt	nt	nt	nt	nt	nt
COc1ccc2cc(C(c3nnnn3C3CCCC3)N3CCc4ccccc4C3)c(=O)[nH]c2c1 (stereo not drawn)	13	-275	-4	74*	66*	72*	5	9	2	-3	-4	24	13
CCc1c(-c2cccc(OC)c2)ncn1Cc1cccc(-c2ccccc2)c1	nt	8	nt	nt	nt	nt	nt	nt	nt	nt	nt	nt	nt
O=C(COC(=O)c1cnccn1)c1ccc(OC(=O)c2ccccc2)cc1	15	21	34	7	0	-15	nt	nt	nt	nt	nt	nt	nt
CCc1nc2ccc(C(=O)N3CCN(c4ccccc4)CC3)cn2c1N(C)CCCc1ccccc1	nt	2	nt	nt	nt	nt	nt	nt	nt	nt	nt	nt	nt
CC(=O)Nc1ccc(C(=O)N/N=C/c2cccnc2)cc1	nt	4	nt	nt	nt	nt	nt	nt	nt	nt	nt	nt	nt
CC1(Cc2ccccc2OC(F)(F)F)C(=O)Nc2c(Cl)ccc(Cl)c21 (stereo not drawn)	nt	-1	nt	nt	nt	nt	nt	nt	nt	nt	nt	nt	nt
COc1ccc2nc3cccc(OC)c3nc2c1	73*	16	-55	30	28	97*	-6	-3	42	51*	0	27	1
CCOC(=O)c1cc2cc3ccccc3cc2[nH]1	54*	-278	-27	38	24	58*	-25	-24	13	2	-4	11	7
COc1ccc(Br)cc1CN(C)C(=O)Cc1ccc(OC)c(S(=O)(=O)N2CCOCC2)c1	-6	1	4	-3	-5	-3	nt	nt	nt	nt	nt	nt	nt
Cc1ccc(-c2nc3ccccc3c(=O)n2O)cc1	3	10	1	-7	-13	-1	nt	nt	nt	nt	nt	nt	nt
COc1ccc(C(=O)c2nccc3cc(OC)c(OC)cc23)cc1OC	89*	65*	-86	92*	95*	84*	86*	92*	81*	49	2	44*	-4	Fluor interf inh=>100
Oc1cc(NCCc2cccnc2)cc2cccnc12	72*	-158	28	39	48	56*	14	49	14	88*	-4	47*	5	Fluor interf inh=>100
Cc1cc(C(=O)N/N=C2\CC(=O)CC(C)(C)C2)c(C)n1-c1ccccc1	17	-32	-2	16	-2	7	nt	nt	nt	nt	nt	nt	nt
CC(=O)c1cc(O)c2ccccc2c1O	60*	-18	-41	8	27	58*	1	10	-2	-2	1	11	3
Cn1nc(C(=O)NCC(=O)Nc2ccc(F)c(F)c2)ccc1=O	nt	25	nt	nt	nt	nt	nt	nt	nt	nt	nt	nt	nt
COc1ccc(-c2cc(=O)c3c(O)c(OC)c(OC)c(OC)c3o2)cc1	nt	19	nt	nt	nt	nt	nt	nt	nt	nt	nt	nt	nt
CCOC(=O)C1=CCN(S(=O)(=O)c2ccc(C)cc2)C1c1ccc(Cl)c(Cl)c1 (stereo not drawn)	nt	20	nt	nt	nt	nt	nt	nt	nt	nt	nt	nt	nt
CCOC(=O)C1=CCC(c2cc3ccccc3[nH]2)NC1 (stereo not drawn)	nt	-453	nt	nt	nt	nt	nt	nt	nt	nt	nt	nt	nt
CCOC(=O)C1(Cc2ccccc2)CCCN(C(=O)COc2ccccc2OC)C1 (stereo not drawn)	nt	13	nt	nt	nt	nt	nt	nt	nt	nt	nt	nt	nt
Cc1ccc2nc(N(CCCN(C)C)C(=O)c3ccc(S(=O)(=O)N4CCOCC4)cc3)sc2c1	-4	13	15	3	3	4	nt	nt	nt	nt	nt	nt	nt
SMILES	SENP6 block	SENP8 block-1	UBC13 inh	SENP7 inh	SENP8 block-2	Apaf-1 inh	SENP8 conf	SENP6 conf	SENP7 confirm	Casp3 SENP sel	SENP luc ctr	Apaf-1 inh conf	Rh110 interf inh	others
CN1CCc2nc(SCC(=O)Nc3cccc(F)c3)c(C#N)c(-c3cccs3)c2C1	77*	34	7	60*	57*	67*	1	0	-4	-2	-8	10	3
COC(=O)c1ccccc1-c1ccc(/C=C2\C(=O)N(c3ccccc3)N=C2c2ccccc2)o1	53*	27	-41	13	9	62*	11	6	-4	0	0	13	9
CCc1ccc(OCC(=O)N/N=C2\CC(=O)c3ccccc32)cc1	53*	41*	-10	17	24	84*	28	66*	16	18	4	54*	10	Fluor interf inh=>100
COc1ccccc1NC1=C(N2CCCCC2)C(=O)c2ccccc2C1=O	74*	88*	-17	47	73*	95*	43	91*	72*	97*	-4	95*	4	Fluor interf inh=>100
Cc1oc2c(c1C(=O)N1CCC(C)CC1)C(=O)c1ccccc1C2=O	55*	nt	-52	28	26	42*	18	52*	18	35	0	33	0
S=C(Nc1cccc(Cl)c1)Nc1cccc2cnccc12	nt	-204	nt	nt	nt	nt	nt	nt	nt	nt	nt	nt	nt
CCOC(=O)c1sc(NC(=O)COC(=O)c2ccco2)nc1C	-9	24	5	-8	-7	-3	nt	nt	nt	nt	nt	nt	nt
